From ChEMBL document CHEMBL1156822, “Isosorbide-2-benzyl carbamate-5-salicylate, a peripheral anionic site binding subnanomolar selective butyrylcholinesterase inhibitor” (J Med Chem, 2010)

Legend:
[1] = molecular target: T1, Cholinesterase (Homo sapiens, UniProt P06276); assay: Inhibition of BuChE in human liver microsomes
[2] = molecular target: Acetylcholinesterase (Electrophorus electricus) (UniProt O42275); assay: Inhibition of electric eel AChE type 6S at 100 uM
Outline: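 Electric eel AChE (type VI-S) in pH 8.0 phosphate buffer was preincubated for 30 min at 37 °C with test compound added from a 2 mmol MeCN stock. Ellman read-out followed, with final DTNB 0.3 mmol and acetylthiocholine 0.5 mmol.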

[3] = Selectivity for human BuChe over electric eel AChE type 6S
[4] = molecular target: T1, Cholinesterase; assay: Inhibition of BuChE in human liver microsomes assessed as dissociation constant for Michaelis complex formation by enzyme kinetic study; conditions: Microsome
[5] = molecular target: Acetylcholinesterase (Homo sapiens) (UniProt P22303); assay: Inhibition of human erythrocyte AChE at 100 uM
Sequence of Acetylcholinesterase (Homo sapiens) (P22303 whole entry): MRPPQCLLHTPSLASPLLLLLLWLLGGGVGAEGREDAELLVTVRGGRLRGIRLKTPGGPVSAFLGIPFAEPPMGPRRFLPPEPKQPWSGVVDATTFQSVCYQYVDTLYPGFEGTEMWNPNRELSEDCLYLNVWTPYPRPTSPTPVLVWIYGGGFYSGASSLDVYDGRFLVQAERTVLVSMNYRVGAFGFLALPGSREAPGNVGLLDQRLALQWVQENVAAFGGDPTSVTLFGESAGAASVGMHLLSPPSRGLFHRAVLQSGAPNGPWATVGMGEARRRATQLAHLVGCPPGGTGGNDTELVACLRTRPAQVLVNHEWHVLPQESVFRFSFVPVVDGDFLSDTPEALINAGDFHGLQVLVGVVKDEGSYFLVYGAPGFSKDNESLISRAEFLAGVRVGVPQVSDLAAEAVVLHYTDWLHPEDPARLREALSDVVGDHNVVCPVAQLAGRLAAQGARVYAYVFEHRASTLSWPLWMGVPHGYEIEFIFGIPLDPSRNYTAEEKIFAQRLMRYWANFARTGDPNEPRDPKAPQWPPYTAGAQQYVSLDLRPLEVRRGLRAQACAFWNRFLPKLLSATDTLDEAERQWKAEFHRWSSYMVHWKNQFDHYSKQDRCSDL

[6] = molecular target: T2, Liver carboxylesterase 1 (Homo sapiens, UniProt P23141); assay: Inhibition of human CES1-mediated pNPA substrate turnover
T2 sequence (P23141 whole entry): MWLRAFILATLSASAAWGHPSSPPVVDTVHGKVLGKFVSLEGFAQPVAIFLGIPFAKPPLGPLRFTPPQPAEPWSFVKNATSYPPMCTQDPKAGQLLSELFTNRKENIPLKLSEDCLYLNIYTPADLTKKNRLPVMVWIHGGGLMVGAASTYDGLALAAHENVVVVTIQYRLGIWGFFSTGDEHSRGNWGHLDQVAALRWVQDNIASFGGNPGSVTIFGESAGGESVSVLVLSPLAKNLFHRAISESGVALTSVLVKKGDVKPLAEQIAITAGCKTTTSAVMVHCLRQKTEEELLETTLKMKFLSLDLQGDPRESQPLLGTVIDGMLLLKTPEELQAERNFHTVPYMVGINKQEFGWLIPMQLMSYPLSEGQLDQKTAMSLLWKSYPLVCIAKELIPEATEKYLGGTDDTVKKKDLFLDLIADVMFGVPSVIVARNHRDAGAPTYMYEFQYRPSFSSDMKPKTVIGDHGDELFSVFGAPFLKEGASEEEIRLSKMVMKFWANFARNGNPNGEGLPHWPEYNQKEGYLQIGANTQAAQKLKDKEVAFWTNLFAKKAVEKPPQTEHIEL
Outline: (§1)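 Source: pooled human liver microsomes (CES1) or human intestinal microsomes (CES2). The microsomes were preincubated with inhibitor at 50 nM-200 μM in 50 mM Tris-HCl pH 7.4 for 30 min at 37 °C. Substrate was pNPA at 3 mM final. p-Nitrophenol release was read at 405 nm. Rates were corrected for spontaneous-hydrolysis blanks, with four independent measurements per concentration. IC50 came from nonlinear sigmoidal curve fit.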

[7] = molecular target: T3, Cocaine esterase (Homo sapiens, UniProt O00748); assay: Inhibition of human CES2-mediated pNPA substrate turnover; outline: as §1
T3 sequence (O00748 whole entry): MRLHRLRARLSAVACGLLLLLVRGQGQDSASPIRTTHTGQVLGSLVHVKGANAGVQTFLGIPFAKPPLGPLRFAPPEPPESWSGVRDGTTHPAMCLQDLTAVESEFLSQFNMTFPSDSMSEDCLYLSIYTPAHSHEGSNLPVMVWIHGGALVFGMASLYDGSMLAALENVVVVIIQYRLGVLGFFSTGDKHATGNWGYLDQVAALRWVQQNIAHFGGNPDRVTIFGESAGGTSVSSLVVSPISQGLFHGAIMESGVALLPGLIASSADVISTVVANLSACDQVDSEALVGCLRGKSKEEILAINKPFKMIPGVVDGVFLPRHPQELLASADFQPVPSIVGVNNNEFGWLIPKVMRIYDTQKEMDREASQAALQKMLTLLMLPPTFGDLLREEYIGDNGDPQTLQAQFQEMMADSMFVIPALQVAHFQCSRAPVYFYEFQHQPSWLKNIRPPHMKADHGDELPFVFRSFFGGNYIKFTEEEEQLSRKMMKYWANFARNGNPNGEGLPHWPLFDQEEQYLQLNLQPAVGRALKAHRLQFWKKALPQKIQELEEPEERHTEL

[8] = organism: Homo sapiens; assay: Selectivity for human BuChe over human CES2
[9] = test system: Plasma; assay: Metabolic stability in 33% human plasma assessed as compound hydrolysis after 1 hr by HPLC; format: ADME, cell-free
Outline: (§2)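 The ester (1 × 10^-4 M) was incubated in human plasma solution (33-50%), mouse plasma (33%) or mouse liver homogenate. Remaining intact ester was measured by HPLC as a function of time over 1 h.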

[10] = test system: Plasma; assay: Metabolic stability in 33% mouse plasma assessed as compound hydrolysis after 1 hr by HPLC; format: ADME, cell-free; outline: as §2
[11] = test system: Liver; assay: Metabolic stability in 33% mouse liver homogenate assessed as compound hydrolysis after 1 hr by HPLC; format: ADME, tissue-based; conditions: tissue homogenate; outline: as §2
[12] = Inhibition of human BuChE D70G mutant assessed as dissociation constant for Michaelis complex formation by enzyme kinetic study
Outline: (§3)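 Wild-type human BuChE (lyophilised, dissolved in pH 8.0 phosphate buffer) or recombinant mutants. Final concentrations: enzyme 0.05 U mL^-1, DTNB 0.3 mmol, butyrylthiocholine 0.5 mmol. Inhibitor at various concentrations was mixed with enzyme at time 0. Aliquots taken at successive times were read at 412 nm over 30 s, in at least two wells each. k_obs came from a first-order fit, and K_c from a nonlinear fit of k_obs against inhibitor concentration.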

[13] = organism: Homo sapiens; assay: Inhibition of human BuChE Y332A mutant assessed as dissociation constant for Michaelis complex formation by enzyme kinetic study; outline: as §3
[14] = organism: Homo sapiens; assay: Inhibition of human BuChE D70G/Y332A mutant assessed as dissociation constant for Michaelis complex formation by enzyme kinetic study; outline: as §3

T1 sequence (P06276 whole entry): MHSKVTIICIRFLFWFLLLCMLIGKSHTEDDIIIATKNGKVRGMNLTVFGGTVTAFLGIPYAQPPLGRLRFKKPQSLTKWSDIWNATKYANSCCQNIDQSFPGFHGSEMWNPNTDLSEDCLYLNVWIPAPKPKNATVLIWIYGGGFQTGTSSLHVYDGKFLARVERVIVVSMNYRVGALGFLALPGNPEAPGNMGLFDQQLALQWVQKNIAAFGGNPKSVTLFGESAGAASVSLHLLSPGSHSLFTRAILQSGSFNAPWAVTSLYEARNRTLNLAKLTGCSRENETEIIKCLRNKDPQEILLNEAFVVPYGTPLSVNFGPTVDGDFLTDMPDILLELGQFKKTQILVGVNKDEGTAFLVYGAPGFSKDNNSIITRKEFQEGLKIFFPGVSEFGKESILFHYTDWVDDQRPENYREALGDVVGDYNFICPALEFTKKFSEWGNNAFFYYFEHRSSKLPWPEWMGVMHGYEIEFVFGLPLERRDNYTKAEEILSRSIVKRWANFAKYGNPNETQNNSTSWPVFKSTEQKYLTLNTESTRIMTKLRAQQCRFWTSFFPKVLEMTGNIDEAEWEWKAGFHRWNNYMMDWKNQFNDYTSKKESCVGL
Sequence of Acetylcholinesterase (Electrophorus electricus) (O42275 24-633 limits assumed): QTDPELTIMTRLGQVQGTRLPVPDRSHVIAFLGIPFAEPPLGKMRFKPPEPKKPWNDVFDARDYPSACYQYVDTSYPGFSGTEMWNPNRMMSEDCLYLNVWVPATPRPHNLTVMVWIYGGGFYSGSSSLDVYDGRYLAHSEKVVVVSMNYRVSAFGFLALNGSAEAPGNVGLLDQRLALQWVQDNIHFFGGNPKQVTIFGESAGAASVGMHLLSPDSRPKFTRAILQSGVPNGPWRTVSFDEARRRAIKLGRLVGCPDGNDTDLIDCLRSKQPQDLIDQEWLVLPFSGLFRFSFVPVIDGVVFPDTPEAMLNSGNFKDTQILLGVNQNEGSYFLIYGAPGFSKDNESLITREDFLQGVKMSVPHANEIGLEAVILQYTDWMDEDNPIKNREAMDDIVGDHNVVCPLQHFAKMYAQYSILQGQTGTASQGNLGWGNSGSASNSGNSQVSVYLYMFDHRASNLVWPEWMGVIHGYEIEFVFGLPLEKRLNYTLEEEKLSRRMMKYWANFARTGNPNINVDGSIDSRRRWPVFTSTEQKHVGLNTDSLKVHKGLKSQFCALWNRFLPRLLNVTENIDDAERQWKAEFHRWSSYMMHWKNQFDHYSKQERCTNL

With `Cc1ccccc1C(=O)O[C@@H]1CO[C@H]2[C@@H]1OC[C@@H]2OC(=O)NCc1ccccc1` the IC50 [1] was 1.2 nM, the inhibition [2] was 26% and the Ratio [3] was greater than 83300. The Activity [4] was 0.248 µM.

With `O=C(NCc1ccccc1)O[C@H]1CO[C@H]2[C@@H]1OC[C@H]2OC(=O)c1ccccc1[N+](=O)[O-]` the IC50 [1] was 18 nM, the inhibition [2] was 0% and the Ratio [3] was greater than 5560.

`O=C(NCc1ccccc1)O[C@H]1CO[C@H]2[C@@H]1OC[C@H]2OC(=O)c1ccccc1O` gave an IC50 [1] of 0.15 nM, an inhibition [2] of 47% and an inhibition [5] of 52%. The Ratio [3] was greater than 660000, the Activity [6] was “Not Active” and the IC50 [7] was 3.42 µM. For the same molecule, the Ratio IC50 [8] was 22800, the Stability [9] was “Stable” and the Stability [10] was “Stable”. The Stability [11] was “Stable”, the Activity [4] was 0.01 µM and the Activity [12] was 0.067 µM. For the same molecule, the Activity [13] was 0.05 µM and the Activity [14] was 0.445 µM.

`O=C(NCc1ccccc1)O[C@H]1CO[C@H]2[C@@H]1OC[C@H]2OC(=O)c1cccc([N+](=O)[O-])c1` gave an IC50 [1] of 32 nM, an inhibition [2] of 0% and a Ratio [3] greater than 3120.

Work on `O=C(NCc1ccccc1)O[C@H]1CO[C@H]2[C@@H]1OC[C@H]2OC(=O)c1ccccc1` yielded an Activity [12] of 2.4 µM, an Activity [13] of 1.5 µM and an Activity [14] of 6.4 µM.

`Nc1ccccc1C(=O)O[C@@H]1CO[C@H]2[C@@H]1OC[C@@H]2OC(=O)NCc1ccccc1` showed an IC50 [1] of 27 nM, an inhibition [2] of 0% and a Ratio [3] greater than 3700.

With `O=C(NCc1ccccc1)O[C@H]1CO[C@H]2[C@@H]1OC[C@H]2OC(=O)c1ccc([N+](=O)[O-])cc1` the IC50 [1] was 117 nM, the inhibition [2] was 27% and the Ratio [3] was greater than 854.

For `O=C(NCc1ccccc1)O[C@H]1CO[C@H]2[C@@H]1OC[C@H]2OC(=O)c1ccc(O)cc1`, the IC50 [1] was 323 nM, the inhibition [2] was 0% and the Ratio [3] was greater than 309.

Work on `O=Nc1ccccc1C(=O)O[C@@H]1CO[C@H]2[C@@H]1OC[C@@H]2OC(=O)NCc1ccccc1` yielded an IC50 [1] of 39 nM, an inhibition [2] of 0% and a Ratio [3] greater than 2560.

In the case of `O=C(NCc1ccccc1)O[C@H]1CO[C@H]2[C@@H]1OC[C@H]2OC(=O)c1cccc(O)c1`, the IC50 [1] is reported as 16 nM, the inhibition [2] is reported as 0% and the Ratio [3] is reported as greater than 6250.

Molecule `Nc1cccc(C(=O)O[C@@H]2CO[C@H]3[C@@H]2OC[C@@H]3OC(=O)NCc2ccccc2)c1` has an IC50 [1] of 86 nM, an inhibition [2] of 0% and a Ratio [3] greater than 1170.

For `Nc1ccc(C(=O)O[C@@H]2CO[C@H]3[C@@H]2OC[C@@H]3OC(=O)NCc2ccccc2)cc1`, the IC50 [1] was 297 nM, the inhibition [2] was 33% and the Ratio [3] was 336.

For `O=C(NCc1ccccc1)O[C@H]1CO[C@H]2[C@@H]1OC[C@H]2OC(=O)c1cccnc1`, the Activity [4] was 1.9 µM.

In the case of `CCCCNC(=O)O[C@H]1CO[C@H]2[C@@H]1OC[C@H]2OC(=O)c1ccccc1`, the IC50 [1] is reported as 72 nM, the Activity [4] is reported as 2.57 µM and the Activity [12] is reported as 2.7 µM. It also gave an Activity [13] of 1.3 µM and an Activity [14] of 5.3 µM.

`O=C(NCc1ccccc1)O[C@H]1CO[C@H]2[C@@H]1OC[C@H]2O` gave an Activity [4] of 18.7 µM.

With `CN(C)C(=O)O[C@H]1CO[C@H]2[C@@H]1OC[C@H]2OC(=O)c1ccccc1O` the IC50 [1] was 6.4 nM, the inhibition [2] was 0% and the Ratio [3] was greater than 15600.

With `O=C(O[C@@H]1CO[C@H]2[C@@H]1OC[C@@H]2OC(=O)N1CCOCC1)c1ccccc1O` the IC50 [1] was 1060 nM, the inhibition [2] was 12% and the Ratio [3] was greater than 95.

`CCN(CC)C(=O)O[C@H]1CO[C@H]2[C@@H]1OC[C@H]2OC(=O)c1ccccc1O` gave an IC50 [1] of 2610 nM, an inhibition [2] of 0% and a Ratio [3] greater than 38.

In the case of `CCNC(=O)O[C@H]1CO[C@H]2[C@@H]1OC[C@H]2OC(=O)c1ccccc1O`, the IC50 [1] is reported as 9.6 nM, the inhibition [2] is reported as 16% and the Ratio [3] is reported as greater than 10400. The Activity [4] was 0.075 µM, the Activity [12] was 0.32 µM and the Activity [13] was 0.42 µM. It also gave an Activity [14] of 2.26 µM.

Work on `O=C(NCc1ccccc1)O[C@H]1CO[C@H]2[C@@H]1OC[C@H]2OC(=O)c1ccc(-c2ccccc2)cc1` yielded an Activity [4] of 0.4 µM.
